pIC50, pKi: −log10 of the molar value. Active and inactive are the calls of the source. No cut-off for these calls is given here.
Experiments:
[1] = molecular target: T1, Calpain-1 catalytic subunit (Homo sapiens, UniProt P07384); experiment: Inhibition of human erythrocytes calpain-1 using Suc-Leu-Tyr-AMC as substrate by kinetic fluorescence assay; conditions: read-out: Ki
T1 sequence (P07384 whole entry): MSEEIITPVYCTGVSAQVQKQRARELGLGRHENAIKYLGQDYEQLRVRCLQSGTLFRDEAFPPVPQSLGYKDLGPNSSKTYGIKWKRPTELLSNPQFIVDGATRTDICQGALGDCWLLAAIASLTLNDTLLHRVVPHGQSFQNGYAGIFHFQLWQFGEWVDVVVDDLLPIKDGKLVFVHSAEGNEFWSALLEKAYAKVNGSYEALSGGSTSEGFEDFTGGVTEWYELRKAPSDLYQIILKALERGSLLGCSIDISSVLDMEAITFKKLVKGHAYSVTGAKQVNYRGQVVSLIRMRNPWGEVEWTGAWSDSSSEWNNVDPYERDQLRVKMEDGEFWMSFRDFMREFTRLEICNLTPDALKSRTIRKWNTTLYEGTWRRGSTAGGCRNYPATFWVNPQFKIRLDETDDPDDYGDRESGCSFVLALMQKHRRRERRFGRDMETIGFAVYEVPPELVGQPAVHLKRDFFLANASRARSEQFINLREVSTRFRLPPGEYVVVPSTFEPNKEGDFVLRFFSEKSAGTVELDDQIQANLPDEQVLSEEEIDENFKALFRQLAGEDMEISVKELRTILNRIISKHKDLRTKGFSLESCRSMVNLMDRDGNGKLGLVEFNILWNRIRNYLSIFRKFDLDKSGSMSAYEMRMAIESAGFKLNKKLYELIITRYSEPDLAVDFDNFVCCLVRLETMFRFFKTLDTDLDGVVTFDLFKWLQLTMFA

[2] = Thiol reactivity using recombinant human full length 13C-labeled La antigen (100 to 324 residues) expressed in Escherichia coli BL21(DE3) by ALARM NMR
Cathepsin B = Cathepsin B (Homo sapiens, UniProt P07858); experiment: Inhibition of human liver cathepsin B using Z-Phe-Arg-AMC as substrate by kinetic fluorescence assay
Homo sapiens [3] = species: Homo sapiens; experiment: Selectivity ratio of Ki for recombinant human cathepsin S expressed in Escherichia coli to Ki for human erythrocytes calpain-1
Method in brief: (§1)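 Ki ratios from kinetic fluorescence assays. Cathepsins B (0.25 nM), L (1 nM), K (3 nM) and S (0.5 nM) in MES buffer at pH 6.0. All at room temperature; Ki by Cheng-Prusoff.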

Cathepsin K = molecular target: T2, Cathepsin K (Homo sapiens, UniProt P43235); experiment: Inhibition of human procathepsin K expressed in Escherichia coli using Z-Gly-Pro-Arg-AMC as substrate by kinetic fluorescence assay
T2 sequence (P43235 whole entry): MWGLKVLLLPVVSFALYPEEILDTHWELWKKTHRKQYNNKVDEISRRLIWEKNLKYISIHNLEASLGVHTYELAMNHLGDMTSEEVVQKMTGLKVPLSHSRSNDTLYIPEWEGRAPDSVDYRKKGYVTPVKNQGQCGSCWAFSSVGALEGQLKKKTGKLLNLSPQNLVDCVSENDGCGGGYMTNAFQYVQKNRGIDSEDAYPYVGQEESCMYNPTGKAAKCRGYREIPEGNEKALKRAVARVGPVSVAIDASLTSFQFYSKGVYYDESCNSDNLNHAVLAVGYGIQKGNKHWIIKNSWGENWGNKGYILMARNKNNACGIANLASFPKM
Method in brief: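 Cathepsin K at 3 nM, activated from E. coli-expressed recombinant human procathepsin K. Substrate 10 µM Z-Gly-Pro-Arg-AMC in MES/EDTA/Brij 35/L-cysteine buffer, pH 6.0, room temperature. Ki obtained via Cheng-Prusoff from IC50. Mean of 2–4 curves.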

[4] = molecular target: T3, Pro-cathepsin H (Homo sapiens) (UniProt P09668); experiment: Inhibition of Cathepsin H (unknown origin) at 10 uM
T3 sequence (whole entry): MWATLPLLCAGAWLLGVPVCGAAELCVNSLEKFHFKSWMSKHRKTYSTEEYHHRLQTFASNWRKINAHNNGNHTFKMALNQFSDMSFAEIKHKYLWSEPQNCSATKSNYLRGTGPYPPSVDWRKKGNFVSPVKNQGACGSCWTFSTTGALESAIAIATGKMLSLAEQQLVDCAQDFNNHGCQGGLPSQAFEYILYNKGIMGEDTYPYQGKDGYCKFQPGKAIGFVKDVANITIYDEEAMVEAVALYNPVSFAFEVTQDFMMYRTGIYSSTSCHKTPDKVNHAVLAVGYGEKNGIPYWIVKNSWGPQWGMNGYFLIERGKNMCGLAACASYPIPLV

Cathepsin S = Cathepsin S (Homo sapiens, UniProt P25774); experiment: Inhibition of human cathepsin S expressed in Escherichia coli using Z-Val-Val-Arg-AMC as substrate by kinetic fluorescence assay
Sequence of Cathepsin S (P25774 whole entry): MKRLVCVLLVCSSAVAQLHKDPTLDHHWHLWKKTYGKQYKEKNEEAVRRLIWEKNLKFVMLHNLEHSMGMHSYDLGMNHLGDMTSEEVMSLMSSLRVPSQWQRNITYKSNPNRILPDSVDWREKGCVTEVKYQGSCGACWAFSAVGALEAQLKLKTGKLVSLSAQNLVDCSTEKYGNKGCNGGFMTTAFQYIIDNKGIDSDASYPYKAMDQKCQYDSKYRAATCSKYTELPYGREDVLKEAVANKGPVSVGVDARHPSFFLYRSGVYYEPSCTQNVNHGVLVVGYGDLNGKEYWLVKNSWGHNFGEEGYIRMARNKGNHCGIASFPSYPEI

[5] = Selectivity ratio of Ki for human liver cathepsin B to Ki for human erythrocytes calpain-1
[6] = molecular target: Cathepsin C (Dipeptidyl peptidase 1) (Homo sapiens, UniProt P53634); experiment: Inhibition of Cathepsin C (unknown origin) at 10 uM
Sequence of Cathepsin C (Dipeptidyl peptidase 1) (P53634 25-134 limits assumed): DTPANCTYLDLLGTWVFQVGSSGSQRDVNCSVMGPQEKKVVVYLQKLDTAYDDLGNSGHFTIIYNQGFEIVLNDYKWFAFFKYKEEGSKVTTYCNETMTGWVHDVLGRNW
Sequence of Cathepsin C (Dipeptidyl peptidase 1) (P53634 231-394 limits assumed): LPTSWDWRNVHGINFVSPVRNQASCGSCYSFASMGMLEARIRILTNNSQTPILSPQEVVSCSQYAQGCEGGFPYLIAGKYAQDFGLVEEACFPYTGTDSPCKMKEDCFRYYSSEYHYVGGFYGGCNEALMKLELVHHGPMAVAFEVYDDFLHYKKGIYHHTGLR
Sequence of Cathepsin C (Dipeptidyl peptidase 1) (P53634 395-463 limits assumed): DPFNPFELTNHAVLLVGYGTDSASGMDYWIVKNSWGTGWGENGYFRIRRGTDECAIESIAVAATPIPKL

[7] = Inhibition of human liver cathepsin L using Z-Phe-Arg-AMC as substrate by kinetic fluorescence assay
[8] = Selectivity ratio of Ki for human liver cathepsin L to Ki for human erythrocytes calpain-1
[9] = molecular target: T4, Calpain-1 catalytic subunit (Homo sapiens) (UniProt P07384); experiment: Inhibition of human erythrocytes calpain-1 using Suc-Leu-Tyr-AMC as substrate in presence of up to 10 mM glutathione by kinetic fluorescence assay
T4 sequence (whole entry): T1 sequence (P07384 whole entry)

Homo sapiens [10] = species: Homo sapiens; experiment: Selectivity ratio of Ki for recombinant human procathepsin K expressed in Escherichia coli to Ki for human erythrocytes calpain-1; method in brief: as §1
[11] = molecular target: T5, Calpain-1 catalytic subunit (Rattus norvegicus) (UniProt P97571); experiment: (§2) Inhibition of calpain-1 in rat hippocampal slices assessed as prevention of NMDA-induced spectrin cleavage preincubated for 30 mins followed by NMDA addition measured after 5 hrs by Western blot analysis
T5 sequence (whole entry): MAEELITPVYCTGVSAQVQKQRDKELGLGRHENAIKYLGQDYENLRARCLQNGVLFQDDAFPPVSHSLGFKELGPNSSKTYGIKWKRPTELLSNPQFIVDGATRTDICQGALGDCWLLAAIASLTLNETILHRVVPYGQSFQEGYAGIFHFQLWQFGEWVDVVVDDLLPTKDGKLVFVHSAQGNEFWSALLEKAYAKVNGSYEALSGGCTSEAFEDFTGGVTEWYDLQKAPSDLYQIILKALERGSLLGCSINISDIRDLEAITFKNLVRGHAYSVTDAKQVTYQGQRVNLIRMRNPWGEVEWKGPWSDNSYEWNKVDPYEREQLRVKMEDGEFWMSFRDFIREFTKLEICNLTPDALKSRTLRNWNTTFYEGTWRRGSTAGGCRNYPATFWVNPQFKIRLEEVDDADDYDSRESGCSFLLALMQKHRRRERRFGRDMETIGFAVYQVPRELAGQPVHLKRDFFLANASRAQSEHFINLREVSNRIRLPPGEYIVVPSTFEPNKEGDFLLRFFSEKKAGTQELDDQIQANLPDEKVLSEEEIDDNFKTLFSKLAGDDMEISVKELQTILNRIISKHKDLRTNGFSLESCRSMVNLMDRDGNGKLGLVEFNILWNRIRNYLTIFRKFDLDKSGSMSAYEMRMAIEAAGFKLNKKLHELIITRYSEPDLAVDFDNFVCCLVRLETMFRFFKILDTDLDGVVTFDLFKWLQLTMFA
Method in brief: (§3)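 Organotypic rat hippocampal slice cultures kept 6–8 days in 2% serum medium; 30 min inhibitor pre-incubation, then 10 µM NMDA for 5 h at 34°C, 5% CO2. Slices lysed; 150/145 kDa spectrin breakdown products quantified by densitometric Western blot with anti-spectrin alpha chain antibody.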

[12] = molecular target: T6, Calpain-1 catalytic subunit (Rattus norvegicus, UniProt P97571); experiment: as §2; method in brief: as §3
T6 sequence (P97571 whole entry): T5 sequence (whole entry)

[13] = Solubility of the compound; format: physicochemical

| Compound | pKi [1] | Thiol reactivity [2] | pKi (Cathepsin B) | Ratio Ki (Homo sapiens [3]) | pKi (Cathepsin K) | inhibition [4] [%] | pKi (Cathepsin S) | Ratio Ki [5] | inhibition at 10 µM [6] [%] | pKi [7] | Ratio Ki [8] | inhibition [9] | Ratio Ki (Homo sapiens [10]) | fIC50 [11] [nM] | pIC50 [12] | solubility [13] |
| --- | --- | --- | --- | --- | --- | --- | --- | --- | --- | --- | --- | --- | --- | --- | --- | --- |
| CCN(CC)Cc1ccc(/C=C/c2ccccc2C(=O)NC(Cc2ccccc2)C(=O)C(N)=O)cc1 (stereo not drawn) | 7.25 | Metabolite not detected | 7.55 | 59 | 8.74 | 84 | 5.48 | <1 | 94 | 6.86 | 2.5 | Active | < 0.1 |  |  |  |
| NC(=O)C(=O)C(Cc1ccccc1)NC(=O)c1cccnc1-n1cc2c(n1)-c1ccccc1OC2 (stereo not drawn) | 8.10 | Metabolite not detected |  | > 500 |  |  |  | 29 |  |  | 278 | Active | 47 | 65 | 5.69 | Insoluble |
